Drawing on ChEMBL document CHEMBL1221219, “Selective blockade of 2-arachidonoylglycerol hydrolysis produces cannabinoid behavioral effects” (Nat Chem Biol, 2009), this text covers inhibition and IC50 for five compounds.

pIC50: −log10 of the molar value. Calls of active or inactive are those of the source. The rule behind the calls is not given here.

In assay [1] the target is T1, Monoglyceride lipase (Mus musculus) (UniProt O35678).
T1 sequence (whole entry): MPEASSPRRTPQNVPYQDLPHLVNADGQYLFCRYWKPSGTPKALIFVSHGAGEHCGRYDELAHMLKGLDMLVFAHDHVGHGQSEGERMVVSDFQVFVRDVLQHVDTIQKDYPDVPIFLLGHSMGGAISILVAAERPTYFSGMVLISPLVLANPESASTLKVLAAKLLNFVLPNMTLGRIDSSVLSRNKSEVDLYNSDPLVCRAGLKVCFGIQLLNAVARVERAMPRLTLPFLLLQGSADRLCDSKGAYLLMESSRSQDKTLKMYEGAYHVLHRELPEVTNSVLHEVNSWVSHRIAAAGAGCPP
As to the kind of experiment: Inhibition of MAGL in C57B1/6J mouse brain membrane after 30 mins by competitive activity-based protein profiling method. The format is cell membranes. The method in brief:
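Mouse brain membrane proteome (1 mg ml^-1 in PBS) preincubated 30 min at 37°C with inhibitor (1 nM-10 μM). FP-rhodamine then added (2 μM final) for 30 min at room temperature. Reaction quenched in SDS loading buffer, boiled 5 min at 90°C, resolved by SDS-PAGE and read by in-gel fluorescence.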

Another assay deals with T2, Monoglyceride lipase (Rattus norvegicus, UniProt Q8R431).
T2 sequence (Q8R431 whole entry): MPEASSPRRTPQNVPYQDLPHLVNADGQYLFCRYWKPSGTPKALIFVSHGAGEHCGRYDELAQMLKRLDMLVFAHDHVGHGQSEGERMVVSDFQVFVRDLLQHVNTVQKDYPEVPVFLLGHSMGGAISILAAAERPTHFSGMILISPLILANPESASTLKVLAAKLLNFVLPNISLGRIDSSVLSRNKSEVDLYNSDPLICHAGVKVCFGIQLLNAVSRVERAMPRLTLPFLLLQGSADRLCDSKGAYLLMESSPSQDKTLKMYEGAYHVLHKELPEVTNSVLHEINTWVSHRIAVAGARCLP
As to the kind of experiment: Inhibition of MAGL in Wistar rat brain.

In assay [2] the target is T3, Monoacylglycerol lipase ABHD6 (Mus musculus) (UniProt Q8R2Y0).
T3 sequence (whole entry): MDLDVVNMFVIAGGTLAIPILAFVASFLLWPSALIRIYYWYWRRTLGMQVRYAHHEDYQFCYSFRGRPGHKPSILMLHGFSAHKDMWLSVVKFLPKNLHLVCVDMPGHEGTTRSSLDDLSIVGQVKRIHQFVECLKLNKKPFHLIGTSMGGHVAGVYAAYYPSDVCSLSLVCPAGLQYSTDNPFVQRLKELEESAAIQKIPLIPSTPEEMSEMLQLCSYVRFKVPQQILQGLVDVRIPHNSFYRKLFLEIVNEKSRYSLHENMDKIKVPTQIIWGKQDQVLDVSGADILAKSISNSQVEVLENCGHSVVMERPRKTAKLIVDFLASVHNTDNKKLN
As to the kind of experiment: Inhibition of ABHD6 in C57B1/6J mouse brain membrane after 30 mins by competitive activity-based protein profiling method. The assay is classed as cell membranes. Summed up: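 Mouse brain membrane proteome at 1 mg ml^-1 in PBS was preincubated with inhibitor (1 nM-10 μM) for 30 min at 37°C. FP-rhodamine was then added at 2 μM final for 30 min at room temperature, followed by SDS-PAGE and in-gel fluorescence scanning.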

`COc1ccc(C(O)(c2ccc(OC)cc2)C2CCN(C(=O)Oc3ccc([N+](=O)[O-])cc3)CC2)cc1`: the inhibition result in assay [1] was “Active”.
As usually defined, the pIC50 is the IC50 on a negative log10 scale, so that one unit is a factor of ten. Read a high pIC50 as a small IC50. Compound `O=C(Nc1cccc(-c2ccccc2)c1)OC1CCCCC1` showed a pIC50 against Monoglyceride lipase of 3.70.
For the compound `CN(Cc1cccc(-c2ccncc2)c1)C(=O)Oc1ccc([N+](=O)[O-])cc1`, the inhibition entry in assay [1] and in assay [2] was “Active” each time.
Turning to `O=C(Oc1ccc([N+](=O)[O-])cc1)N1CCN(C(c2ccc(F)cc2)c2ccc(F)cc2)CC1`, the inhibition entry in assay [1] and in assay [2] was “Active” in each case.
`COc1ccc(C(c2ccc(OC)cc2)N2CCN(C(=O)Oc3ccc([N+](=O)[O-])cc3)CC2)cc1`: the inhibition result in assay [1] and in assay [2] was “Active” in each case.
